Experimental data as given in ChEMBL document CHEMBL3351523 (Bioorg Med Chem, 2014).

Columns and labels:
[1] = tested on: Poliovirus 1; test: Antiviral activity against Poliovirus type 1 Sabin strain infected in african green monkey Vero 76 cells assessed as reduction in plaque number after 2 days by plaque reduction assay; assay type: functional, organism-based; conditions: Enterovirus C, 48 h
[2] = Cytotoxicity against mock-infected MDBK cells after 48 to 96 hrs by MTT assay; assay type: cell-based, Bos taurus; conditions: cattle
Outline: (§1)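 Mock-infected MDBK (6 × 10^5 cells/mL; MEM-E, 10% horse serum, 1 mM pyruvate) or BHK (1 × 10^6 cells/mL; MEM-E, 10% FBS) cells were incubated at 37 °C, 5% CO2 with serial dilutions from 100 µM, 1:5. Viability by MTT after 48–96 h. CC50 from linear regression against untreated controls.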

[3] = tested on: Vesicular stomatitis virus; test: Antiviral activity against Vesicular stomatitis virus infected in african green monkey Vero 76 cells assessed as reduction in plaque number after 2 days by plaque reduction assay; assay type: functional, organism-based; conditions: 48 h
[4] = tested on: Yellow fever virus; test: Antiviral activity against Yellow fever virus infected in BHK21 cells assessed as inhibition of virus-induced cytopathogenicity after 3 to 4 days by MTT assay; assay type: functional, organism-based; conditions: BHK-21
[5] = tested on: Human alphaherpesvirus 1; test: Antiviral activity against HSV1 infected in african green monkey Vero 76 cells assessed as reduction in plaque number after 3 days by plaque reduction assay; assay type: functional, organism-based; conditions: Human alphaherpesvirus 1, Vero, 72 h
[6] = tested on: Reovirus sp.; test: Antiviral activity against Reovirus type-1 infected in BHK21 cells assessed as inhibition of virus-induced cytopathogenicity after 3 to 4 days by MTT assay; assay type: functional, organism-based; conditions: BHK-21
[7] = tested on: Bovine viral diarrhea virus 1; test: Antiviral activity against Bovine viral diarrhea virus infected in MDBK cells assessed as inhibition of virus-induced cytopathogenicity after 3 to 4 days by MTT assay; assay type: functional, organism-based; conditions: Bovine viral diarrhea virus isolates and strains
[8] = tested on: Vaccinia virus; test: Antiviral activity against Vaccinia Virus infected in african green monkey Vero 76 cells assessed as reduction in plaque number after 3 days by plaque reduction assay; assay type: functional, organism-based; conditions: Orthopoxvirus vaccinia, 72 h
[9] = Cytotoxicity against mock-infected BHK21 cells after 48 to 96 hrs by MTT assay; assay type: functional; conditions: Mesocricetus auratus, BHK-21; outline: as §1
[10] = tested on: Human immunodeficiency virus 1; test: Antiviral activity against HIV1 infected in human MT4 cells assessed as inhibition of virus-induced cytopathogenicity after 4 days by MTT assay; assay type: functional, organism-based; conditions: Human immunodeficiency virus 1, MT4, 96 h
Outline: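 MT-4 cells (1 × 10^4/well in RPMI) were infected acutely with HIV-1 IIIB, 100 CCID50 (m.o.i. 0.01), with serial dilutions from 100 µM, 1:5. After 4 days at 37 °C, protection from virus-induced cytopathogenicity was read by MTT. EC50 came from linear regression against untreated controls.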

[11] = Selectivity index, ratio of CC50 for african green monkey Vero 76 cells to EC50 for Coxsackievirus B5; assay type: toxicity, cell-based; conditions: read-out: Ratio CC50/EC50
Outline: (§2)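 Mock-infected Vero-76 cells were tested in parallel on the same 24-well plates as the plaque assays (seeding 4 × 10^5 cells/mL, D-MEM with FBS), with serial compound dilutions at 37 °C, 5% CO2. Viability was read after 48–96 h by crystal violet staining. CC50 by linear regression; selectivity index = Vero-76 CC50/EC50 for CVB-5 or RSV.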

[12] = Cytotoxicity against mock-infected human MT4 cells after 96 hrs by MTT assay; assay type: cell-based
Outline: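 Exponentially growing MT-4 cells were seeded at 1 × 10^5 cells/mL in RPMI-1640 with 10% FBS and held at 37 °C, 5% CO2 with serial compound dilutions. Viability was read by MTT after 96 h. CC50 from linear regression against untreated controls.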

[13] = tested on: Respiratory syncytial virus; test: Antiviral activity against Respiratory syncytial virus infected in african green monkey Vero 76 cells assessed as reduction in plaque number after 5 days by plaque reduction assay; assay type: functional, organism-based; conditions: human respiratory syncytial virus, 120 h
[14] = tested on: Coxsackievirus B5; test: Antiviral activity against Coxsackievirus B5 infected in african green monkey Vero 76 cells assessed as reduction in plaque number after 3 days by plaque reduction assay; assay type: functional, organism-based; conditions: Enterovirus B, 72 h
[15] = Cytotoxicity against mock-infected african green monkey Vero 76 cells after 48 to 96 hrs by MTT assay; assay type: cell-based; conditions: chlorocebus sabaeus, mock-infected Vero 76 cells
[16] = Selectivity index, ratio of CC50 for african green monkey Vero 76 cells to EC50 for Respiratory syncytial virus; assay type: toxicity, cell-based; conditions: read-out: Ratio CC50/EC50; outline: as §2

| SMILES | EC50 [1] | CC50 [2] | EC50 [3] | EC50 [4] | EC50 [5] | EC50 [6] | EC50 [7] | EC50 [8] | CC50 [9] | EC50 [10] | selectivity ratio [11] | CC50 at 96 h [12] | EC50 [13] | EC50 [14] | CC50 [15] | selectivity ratio [16] |
| --- | --- | --- | --- | --- | --- | --- | --- | --- | --- | --- | --- | --- | --- | --- | --- | --- |
| COCCn1c(Cc2ccc(Cl)c(Cl)c2)nc2cc(C(F)(F)F)ccc21 | > 100 µM | > 100 µM | > 100 µM | > 100 µM | > 100 µM | > 100 µM | > 100 µM | > 100 µM | > 100 µM | > 100 µM | > 8.33 | > 100 µM | > 100 µM | 12 µM | > 100 µM | – |
| c1ccc2[nH]c(SC[C@@H]3CCCN4CCCC[C@H]34)nc2c1 | > 100 µM | > 100 µM | > 100 µM | > 100 µM | > 100 µM | > 100 µM | > 100 µM | > 100 µM | > 100 µM | > 100 µM | > 2.08 | > 100 µM | > 100 µM | 48 µM | > 100 µM | – |
| Cc1nc2cc(C(F)(F)F)ccc2n1C[C@@H]1CCCN2CCCC[C@H]12 | > 100 µM | > 100 µM | > 100 µM | 27 µM | > 100 µM | > 100 µM | > 100 µM | 23 µM | > 100 µM | > 100 µM | > 2.13 | > 100 µM | > 100 µM | 47 µM | > 100 µM | – |
| FC(F)(F)c1ccc2c(c1)nc(CC1CCCC1)n2C[C@@H]1CCCN2CCCC[C@H]12 | > 100 µM | 35 µM | > 100 µM | > 100 µM | > 100 µM | > 100 µM | > 100 µM | > 100 µM | 32 µM | > 100 µM | > 9.09 | 11 µM | > 100 µM | 11 µM | > 100 µM | – |
| c1ccc2[nH]c(CC3CCCC3)nc2c1 | > 100 µM | > 100 µM | > 100 µM | > 100 µM | > 100 µM | > 100 µM | > 100 µM | > 100 µM | > 100 µM | > 100 µM | > 4.76 | > 100 µM | > 100 µM | 21 µM | > 100 µM | – |
| c1ccc(-n2c(C[C@H]3CCCN4CCCC[C@H]34)nc3ccccc32)cc1 | 73 µM | 90 µM | > 100 µM | > 100 µM | > 100 µM | > 100 µM | 44 µM | > 100 µM | 29 µM | > 100 µM | > 5.88 | 42 µM | 7 µM | 17 µM | > 100 µM | > 14.3 |
| O=c1cnn([C@@H]2O[C@H](CO)[C@@H](O)[C@H]2O)c(=O)[nH]1 [6-AZAURIDINE] | > 100 µM | > 100 µM | > 100 µM | > 100 µM | > 100 µM | > 100 µM | > 100 µM | – | > 100 µM | – | – | – | – | > 100 µM | 20 µM | 16.7 |
| COc1c(C)c2c(c(O)c1C/C=C(\C)CCC(=O)O)C(=O)OC2 [MYCOPHENOLIC ACID] | > 100 µM | – | – | > 100 µM | > 100 µM | > 100 µM | > 100 µM | 2 µM | > 100 µM | – | – | – | – | > 100 µM | 20 µM | 33.3 |
| NC(=O)c1ncn([C@@H]2O[C@H](CO)[C@@H](O)[C@H]2O)n1 [RIBAVIRIN] | > 100 µM | > 100 µM | > 100 µM | > 100 µM | > 100 µM | > 100 µM | 8 µM | > 100 µM | > 100 µM | – | – | – | – | > 100 µM | > 100 µM | > 14.3 |
